Assays:
[1] = molecular target: T1, Progesterone receptor (Homo sapiens, UniProt P06401); assay: Displacement of [3H]progesterone from human Progesterone receptor
T1 sequence (P06401 whole entry): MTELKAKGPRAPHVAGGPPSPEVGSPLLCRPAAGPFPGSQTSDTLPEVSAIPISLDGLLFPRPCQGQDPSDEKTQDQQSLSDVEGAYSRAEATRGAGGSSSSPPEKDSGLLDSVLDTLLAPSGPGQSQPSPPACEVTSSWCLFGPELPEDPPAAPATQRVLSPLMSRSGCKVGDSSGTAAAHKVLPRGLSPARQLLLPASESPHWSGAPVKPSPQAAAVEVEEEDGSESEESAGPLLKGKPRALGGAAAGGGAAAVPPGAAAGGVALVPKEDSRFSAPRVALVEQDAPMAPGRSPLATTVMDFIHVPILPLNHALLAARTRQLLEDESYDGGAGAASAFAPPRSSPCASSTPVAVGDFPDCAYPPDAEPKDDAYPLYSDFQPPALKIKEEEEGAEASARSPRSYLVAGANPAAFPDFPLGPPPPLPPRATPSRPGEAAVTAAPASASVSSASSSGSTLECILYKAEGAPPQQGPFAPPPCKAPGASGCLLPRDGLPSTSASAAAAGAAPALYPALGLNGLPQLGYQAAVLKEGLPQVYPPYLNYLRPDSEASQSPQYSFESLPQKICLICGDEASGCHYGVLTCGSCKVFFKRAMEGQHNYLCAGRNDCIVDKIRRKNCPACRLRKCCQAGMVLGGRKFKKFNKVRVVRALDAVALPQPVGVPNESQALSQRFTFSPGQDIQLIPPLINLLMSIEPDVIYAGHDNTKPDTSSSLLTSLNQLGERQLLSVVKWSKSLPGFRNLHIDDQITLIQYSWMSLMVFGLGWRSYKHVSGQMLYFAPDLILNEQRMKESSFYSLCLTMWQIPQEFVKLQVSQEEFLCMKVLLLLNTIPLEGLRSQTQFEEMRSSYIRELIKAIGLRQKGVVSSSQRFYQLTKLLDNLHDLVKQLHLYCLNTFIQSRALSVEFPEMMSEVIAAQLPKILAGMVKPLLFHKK
Procedure, shortened: (§1)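 Human steroid receptor (PR, MR, AR, ERα) binding measured by radioligand displacement, with IC50s determined in duplicate. Values without a range come from a single experiment, and values with a range are geometric means of repeat experiments.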

[2] = molecular target: T2, Estrogen receptor (Homo sapiens, UniProt P03372); assay: Displacement of [3H]estradiol from human estrogen receptor alpha; procedure, shortened: as §1
T2 sequence (P03372 whole entry): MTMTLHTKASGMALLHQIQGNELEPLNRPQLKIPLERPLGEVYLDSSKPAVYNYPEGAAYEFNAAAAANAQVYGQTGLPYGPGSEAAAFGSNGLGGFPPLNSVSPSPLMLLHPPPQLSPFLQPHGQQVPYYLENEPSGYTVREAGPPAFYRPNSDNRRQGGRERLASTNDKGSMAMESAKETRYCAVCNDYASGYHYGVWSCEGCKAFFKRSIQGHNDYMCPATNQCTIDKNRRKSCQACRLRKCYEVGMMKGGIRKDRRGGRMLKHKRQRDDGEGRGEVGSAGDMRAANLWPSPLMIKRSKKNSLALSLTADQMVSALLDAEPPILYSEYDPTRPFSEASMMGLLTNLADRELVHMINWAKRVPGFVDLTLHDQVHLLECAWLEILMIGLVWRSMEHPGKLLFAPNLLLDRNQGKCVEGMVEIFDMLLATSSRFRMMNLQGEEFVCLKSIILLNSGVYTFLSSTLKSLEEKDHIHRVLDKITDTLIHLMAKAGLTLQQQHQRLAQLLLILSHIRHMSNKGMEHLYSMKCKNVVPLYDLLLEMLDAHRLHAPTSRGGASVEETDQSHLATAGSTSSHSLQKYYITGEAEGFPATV

[3] = molecular target: T3, Glucocorticoid receptor (Homo sapiens, UniProt P04150); assay: Displacement of [3H]dexamethasone from human Glucocorticoid receptor (GR); Value ranges from 3-4 nM
T3 sequence (P04150 whole entry): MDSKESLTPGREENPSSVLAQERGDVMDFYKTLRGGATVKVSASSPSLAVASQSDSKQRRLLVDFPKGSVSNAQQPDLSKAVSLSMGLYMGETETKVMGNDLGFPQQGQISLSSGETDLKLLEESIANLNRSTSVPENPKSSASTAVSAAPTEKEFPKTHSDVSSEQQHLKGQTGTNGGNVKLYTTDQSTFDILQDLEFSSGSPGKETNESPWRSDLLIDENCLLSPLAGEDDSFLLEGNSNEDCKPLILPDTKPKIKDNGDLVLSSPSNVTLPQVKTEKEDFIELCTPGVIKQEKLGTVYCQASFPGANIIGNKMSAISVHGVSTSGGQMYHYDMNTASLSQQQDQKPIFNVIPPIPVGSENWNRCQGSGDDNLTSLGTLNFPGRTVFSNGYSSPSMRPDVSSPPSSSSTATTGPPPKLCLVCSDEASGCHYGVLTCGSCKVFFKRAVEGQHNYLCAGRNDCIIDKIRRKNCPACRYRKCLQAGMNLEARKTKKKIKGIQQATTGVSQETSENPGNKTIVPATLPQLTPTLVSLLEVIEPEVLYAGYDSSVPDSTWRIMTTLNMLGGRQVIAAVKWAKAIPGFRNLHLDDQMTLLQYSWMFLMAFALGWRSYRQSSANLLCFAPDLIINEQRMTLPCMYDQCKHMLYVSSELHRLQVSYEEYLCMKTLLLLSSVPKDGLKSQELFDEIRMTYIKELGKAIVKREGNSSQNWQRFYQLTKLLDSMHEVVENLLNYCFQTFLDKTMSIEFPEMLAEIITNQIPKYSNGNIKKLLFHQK
Procedure, shortened: (§2)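 Binding to human GR; IC50 reported as the geometric mean of two experiments (three for some values), each run in duplicate, with the range of the experiments given.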

[4] = molecular target: T3, Glucocorticoid receptor; assay: Displacement of [3H]dexamethasone from human Glucocorticoid receptor (GR); Value ranges from 70-92 nM
[5] = molecular target: T3, Glucocorticoid receptor
[6] = molecular target: T3, Glucocorticoid receptor; assay: Displacement of [3H]dexamethasone from human Glucocorticoid receptor (GR); […]
[7] = molecular target: T3, Glucocorticoid receptor; assay: Displacement of [3H]dexamethasone from human Glucocorticoid receptor (GR); Value ranges from 6-7 nM; procedure, shortened: as §2

With `COc1cccc2c1-c1ccc(NS(C)(=O)=O)cc1C(c1cccc(F)c1)O2` (stereo not given) as the compound, how does the IC50 [1] read?
Its IC50 is 476 nM.

And the IC50 [2]?
The IC50 was > 10 µM.

What about the IC50 [3] of the same compound?
The IC50 was 3 nM.

How did the IC50 [1] turn out when `CCOc1cccc2c1-c1ccc(NS(C)(=O)=O)cc1C(c1ccccc1)O2` (stereo not given) was run?
Its IC50 is 6900 nM.

What about the IC50 [2] of the same compound?
The IC50 was > 10 µM.

What about the IC50 [4] of the same compound?
The IC50 was 81 nM.

How did the IC50 [1] turn out when `COc1cccc2c1-c1ccc(NS(C)(=O)=O)cc1C(c1cccs1)O2` (stereo not given) was run?
Its IC50 is 450 nM.

What about the IC50 [2] of the same compound?
Its IC50 is > 10 µM.

And the IC50 [5]?
The IC50 was 7 nM.

With `COc1cccc2c1-c1ccc(NS(C)(=O)=O)cc1C(c1ccc(F)cc1)O2` (stereo not given) as the compound, how does the IC50 [6] read?
Its IC50 is 29 nM.

What about the IC50 [1] of the same compound?
Its IC50 is 1160 nM.

What about the IC50 [2] of the same compound?
The IC50 was > 1 µM.

With `COc1cccc2c1-c1ccc(NS(C)(=O)=O)cc1C(c1ccc(C)cc1)O2` (stereo not given) as the compound, how does the IC50 [1] read?
The IC50 was 673 nM.

What about the IC50 [7] of the same compound?
Its IC50 is 7 nM.

And the IC50 [2]?
The IC50 was > 10 µM.
